Data reported in ChEMBL document CHEMBL4346763, “Incorporation of a chiral gem-disubstituted nitrogen heterocycle yields an oxazolidinone antibiotic with reduced mitochondrial toxicity” (Bioorg Med Chem Lett, 2019).
≈ marks a conversion by molar mass, not a printed value. Values belong to the molecule of their own block, whether it stands above or below them.

What was measured:
[1] = Aqueous solubility of compound; assay type: physicochemical; settings: buffer
Cytochrome P450 2C19 = Cytochrome P450 2C19 (Homo sapiens, UniProt P33261); assay: Inhibition of CYP2C19 (unknown origin); assay type: ADME
Staphylococcus aureus [2] = assay: Antibacterial activity against methicillin-resistant Staphylococcus aureus ATCC 43300 measured after 18 hrs by broth microdilution method; assay type: functional; settings: ATCC 43300, 18 h
How it was run: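 S. aureus ATCC 43300 grown overnight in cation-adjusted Mueller Hinton broth at 37 °C, diluted 40-fold and regrown 1.5-3 h to mid-log. Inoculum 5×10^5 CFU/mL added to 8-point 1:2 serial dilutions from a top final concentration of 32 μg/mL or 20 μM, DMSO ≤0.5%, in duplicate. Incubated 18 h at 37 °C without shaking.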

Cytochrome P450 1A2 = target: T1, Cytochrome P450 1A2 (Homo sapiens, UniProt P05177); assay: Inhibition of CYP1A2 (unknown origin); assay type: ADME
T1 sequence (P05177 whole entry): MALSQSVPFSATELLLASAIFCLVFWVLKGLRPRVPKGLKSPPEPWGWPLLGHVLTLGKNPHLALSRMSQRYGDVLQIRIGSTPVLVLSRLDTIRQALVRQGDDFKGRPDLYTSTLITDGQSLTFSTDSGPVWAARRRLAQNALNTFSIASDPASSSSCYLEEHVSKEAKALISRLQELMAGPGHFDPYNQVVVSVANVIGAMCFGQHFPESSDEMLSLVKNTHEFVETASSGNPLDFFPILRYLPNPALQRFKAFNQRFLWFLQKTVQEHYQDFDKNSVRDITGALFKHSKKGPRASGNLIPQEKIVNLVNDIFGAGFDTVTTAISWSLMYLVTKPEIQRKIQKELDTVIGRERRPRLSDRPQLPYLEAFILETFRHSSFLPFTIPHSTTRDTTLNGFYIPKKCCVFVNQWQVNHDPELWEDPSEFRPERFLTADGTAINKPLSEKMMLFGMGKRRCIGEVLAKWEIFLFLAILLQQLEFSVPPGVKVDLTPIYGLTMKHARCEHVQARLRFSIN

Cytochrome P450 2C9 = Cytochrome P450 2C9 (Homo sapiens, UniProt P11712); assay: Inhibition of CYP2C9 (unknown origin); assay type: ADME
[3] = Half life in mouse hepatocytes
[4] = Stability in gastric pH assessed as compound remaining after 24 hrs relative to control; assay type: physicochemical
HepG2 = assay: Cytotoxicity against human HepG2 cells assessed as reduction in cell viability by CellTiter-Glo assay; assay type: cell-based
Staphylococcus aureus [5] = assay: Antibacterial activity against methicillin-sensitive Staphylococcus aureus ATCC 8235-4 measured after 16 hrs by broth microdilution method; assay type: functional; settings: ATCC 8235-4, 16 h
How it was run: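 Overnight culture diluted 1:200 into plates, sealed, shaken at 150 RPM at 37 °C for 16 h, then OD600 read. MIC defined as the concentration giving at least 90% growth inhibition relative to DMSO-treated wells; μM converted to μg/mL and rounded to nearest integer.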

Cytochrome P450 3A4 = Cytochrome P450 3A4 (Homo sapiens, UniProt P08684); assay: Inhibition of CYP3A4 (unknown origin); assay type: ADME
Cytochrome P450 2D6 = Cytochrome P450 2D6 (Homo sapiens, UniProt P10635); assay: Inhibition of CYP2D6 (unknown origin); assay type: ADME
[6] = Inhibition of protein synthesis in mitochondria (unknown origin) assessed as [35S]methionine incorporation incubated for 15 to 120 mins by paper disk assay; set-up: species or system Homo sapiens
Staphylococcus aureus [7] = assay: Antibacterial activity against Staphylococcus aureus JC9213 by CLSI based broth dilution assay; assay type: functional
Staphylococcus aureus [8] = assay: Antibacterial activity against methicillin-sensitive Staphylococcus aureus ATCC 8235-4 at 6 ug/ml measured after 16 hrs by broth microdilution method relative to control; assay type: functional; settings: ATCC 8235-4, 16 h
How it was run: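 Overnight S. aureus 8235-4 culture diluted 1:200 into LB broth containing compound at 4–22 μM in 2 μM steps. Plates sealed and shaken at 150 rpm, 37 °C, 16 h. OD600 read, and growth inhibition expressed relative to DMSO carrier-only wells. μM values converted to μg/mL and rounded to the nearest integer.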

Staphylococcus aureus [9] = assay: Antibacterial activity against methicillin-resistant Staphylococcus aureus ATCC 43300 at 6 ug/ml measured after 18 hrs by broth microdilution method relative to control; assay type: functional; settings: ATCC 43300, 18 h

Cytochrome P450 2C9, sequence (P11712 whole entry): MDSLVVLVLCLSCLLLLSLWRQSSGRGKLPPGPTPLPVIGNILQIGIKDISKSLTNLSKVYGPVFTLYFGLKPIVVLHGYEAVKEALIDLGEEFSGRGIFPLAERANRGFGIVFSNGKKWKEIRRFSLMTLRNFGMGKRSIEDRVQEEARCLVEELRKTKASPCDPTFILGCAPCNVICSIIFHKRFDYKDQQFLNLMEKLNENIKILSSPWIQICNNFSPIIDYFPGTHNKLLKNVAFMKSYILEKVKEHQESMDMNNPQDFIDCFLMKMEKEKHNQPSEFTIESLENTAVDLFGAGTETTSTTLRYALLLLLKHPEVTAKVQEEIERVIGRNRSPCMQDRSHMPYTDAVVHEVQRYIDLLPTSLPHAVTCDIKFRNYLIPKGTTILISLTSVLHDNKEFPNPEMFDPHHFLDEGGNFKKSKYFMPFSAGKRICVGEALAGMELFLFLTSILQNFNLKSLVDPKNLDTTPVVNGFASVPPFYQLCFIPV
Cytochrome P450 3A4, sequence (P08684 whole entry): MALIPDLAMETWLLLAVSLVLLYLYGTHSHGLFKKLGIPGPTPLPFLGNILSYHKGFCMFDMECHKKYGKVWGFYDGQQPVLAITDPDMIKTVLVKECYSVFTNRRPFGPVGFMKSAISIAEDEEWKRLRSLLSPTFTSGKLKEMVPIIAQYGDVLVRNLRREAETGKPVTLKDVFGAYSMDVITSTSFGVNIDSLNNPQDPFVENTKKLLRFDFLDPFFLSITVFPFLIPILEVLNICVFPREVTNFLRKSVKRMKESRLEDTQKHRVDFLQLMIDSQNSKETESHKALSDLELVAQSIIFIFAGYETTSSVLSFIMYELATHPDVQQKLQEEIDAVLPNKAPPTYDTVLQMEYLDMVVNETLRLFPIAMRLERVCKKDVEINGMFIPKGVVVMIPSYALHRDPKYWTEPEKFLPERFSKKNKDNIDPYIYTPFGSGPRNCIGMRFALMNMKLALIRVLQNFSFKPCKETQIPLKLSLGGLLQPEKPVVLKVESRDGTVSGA
Cytochrome P450 2C19, sequence (P33261 whole entry): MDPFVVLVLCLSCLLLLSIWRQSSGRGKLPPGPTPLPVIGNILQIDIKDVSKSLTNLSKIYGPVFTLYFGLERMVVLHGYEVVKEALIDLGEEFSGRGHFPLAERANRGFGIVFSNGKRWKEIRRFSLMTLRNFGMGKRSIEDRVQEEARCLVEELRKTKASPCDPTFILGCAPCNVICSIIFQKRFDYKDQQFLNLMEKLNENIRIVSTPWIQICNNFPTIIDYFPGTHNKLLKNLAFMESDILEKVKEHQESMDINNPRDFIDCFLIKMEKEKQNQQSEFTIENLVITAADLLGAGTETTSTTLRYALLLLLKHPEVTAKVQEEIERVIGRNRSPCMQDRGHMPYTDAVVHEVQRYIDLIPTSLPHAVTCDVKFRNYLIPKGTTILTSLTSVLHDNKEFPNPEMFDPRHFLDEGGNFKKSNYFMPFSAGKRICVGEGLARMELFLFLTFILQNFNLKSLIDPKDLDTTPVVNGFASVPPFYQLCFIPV
Cytochrome P450 2D6, sequence (P10635 whole entry): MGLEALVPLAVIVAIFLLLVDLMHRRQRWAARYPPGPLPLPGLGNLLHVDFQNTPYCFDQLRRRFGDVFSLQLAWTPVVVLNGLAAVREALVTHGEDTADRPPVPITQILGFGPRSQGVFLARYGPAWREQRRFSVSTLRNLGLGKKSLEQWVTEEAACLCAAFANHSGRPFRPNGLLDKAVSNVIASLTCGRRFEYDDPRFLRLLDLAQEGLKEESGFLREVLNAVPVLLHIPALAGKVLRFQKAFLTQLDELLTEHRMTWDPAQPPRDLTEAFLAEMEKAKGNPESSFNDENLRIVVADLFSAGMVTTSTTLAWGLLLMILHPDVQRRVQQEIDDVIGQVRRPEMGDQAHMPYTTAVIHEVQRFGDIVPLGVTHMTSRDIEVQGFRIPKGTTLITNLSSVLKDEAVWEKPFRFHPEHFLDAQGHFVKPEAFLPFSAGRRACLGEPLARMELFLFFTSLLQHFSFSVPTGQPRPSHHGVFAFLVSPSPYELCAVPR

SMILES: CC(=O)NC[C@H]1CN(c2ccc(N3CCO[C@@]4(CCCOC4)C3)c(F)c2)C(=O)O1
- solubility [1]: > 52.15 µg/mL
- INH (Cytochrome P450 2C19): > 100 µM
- MIC (Staphylococcus aureus [2]): 5 µg/mL (≈ 12.3 µM)
- INH (Cytochrome P450 1A2): > 100 µM
- INH (Cytochrome P450 2C9): > 100 µM
- t1/2 [3]: 2.83 h
- Stability [4]: 94%
- EC50 (HepG2): > 30 µM
- MIC (Staphylococcus aureus [5]): 6 µg/mL (≈ 14.7 µM)
- INH (Cytochrome P450 3A4): > 100 µM
- INH (Cytochrome P450 2D6): > 100 µM

SMILES: CC(=O)NC[C@H]1CN(c2ccc(N3CCOC(C)(CCCO)C3)c(F)c2)C(=O)O1 (some centres undefined)
- MIC (Staphylococcus aureus [2]): > 32 µg/mL

SMILES: CCCC1(C)CN(c2ccc(N3C[C@H](CNC(C)=O)OC3=O)cc2F)CCO1 (some centres undefined)
- MIC (Staphylococcus aureus [2]): 16 µg/mL (≈ 40.7 µM)

SMILES: CC(=O)NC[C@H]1CN(c2ccc(N3CCOC(C)(C)C3)c(F)c2)C(=O)O1
- MIC (Staphylococcus aureus [2]): 8 µg/mL (≈ 21.9 µM)

- MIC (Staphylococcus aureus [5]): > 32 µg/mL
SMILES: C=CCC1(COCc2ccccc2)CN(c2ccc(N3C[C@H](CNC(C)=O)OC3=O)cc2F)CCO1 (some centres undefined)

SMILES: CC(=O)NC[C@H]1CN(c2ccc(N3CCOCC3)c(F)c2)C(=O)O1 [LINEZOLID]
- INH (Cytochrome P450 2C19): > 100 µM
- MIC (Staphylococcus aureus [2]): 1 µg/mL (≈ 2.96 µM)
- INH (Cytochrome P450 1A2): > 100 µM
- INH (Cytochrome P450 2C9): > 100 µM
- t1/2 [3]: > 3.613 h
- Stability [4]: 98%
- EC50 (HepG2): > 30 µM
- INH (Cytochrome P450 3A4): > 100 µM
- INH (Cytochrome P450 2D6): > 100 µM
- IC50 [6]: 12.8 µg/mL (≈ 37.9 µM)

SMILES: CC(=O)NC[C@H]1CN(c2ccc(-n3cncn3)c(F)c2)C(=O)O1
- MIC (Staphylococcus aureus [7]): 4 µg/mL (≈ 12.5 µM)
- IC50 [6]: 1.7 µg/mL (≈ 5.32 µM)

SMILES: CC(=O)NC[C@H]1CN(c2ccc(N3CCN(C(=O)CO)CC3)c(F)c2)C(=O)O1 [EPEREZOLID]
- MIC (Staphylococcus aureus [7]): 2 µg/mL (≈ 5.07 µM)
- IC50 [6]: 4.2 µg/mL (≈ 10.6 µM)

- solubility [1]: > 48.49 µg/mL
- INH (Cytochrome P450 2C19): > 100 µM
- INH (Cytochrome P450 1A2): > 100 µM
- INH (Cytochrome P450 2C9): > 100 µM
- t1/2 [3]: 2.138 h
- Stability [4]: 89%
- MIC (Staphylococcus aureus [5]): 9 µg/mL (≈ 22.1 µM)
- INH (Cytochrome P450 3A4): > 100 µM
- INH (Cytochrome P450 2D6): > 100 µM
SMILES: CC(=O)NC[C@H]1CN(c2ccc(N3CCO[C@]4(CCCOC4)C3)c(F)c2)C(=O)O1
- EC50 (HepG2): > 30 µM

SMILES: CC(=O)NC[C@H]1CN(c2ccc(N3CCOC4(CCOC4)C3)c(F)c2)C(=O)O1 (some centres undefined)
- inhibition at 6 µg/mL (Staphylococcus aureus [8]): 65%

SMILES: CCCC1(CO)CN(c2ccc(N3C[C@H](CNC(C)=O)OC3=O)cc2F)CCO1 (some centres undefined)
- inhibition at 6 µg/mL (Staphylococcus aureus [8]): 48%

SMILES: C=CCC1(C)CN(c2ccc(N3C[C@H](CNC(C)=O)OC3=O)cc2F)CCO1 (some centres undefined)
- MIC (Staphylococcus aureus [2]): 16 µg/mL (≈ 40.9 µM)

- MIC (Staphylococcus aureus [5]): > 32 µg/mL
SMILES: CC(=O)NC[C@H]1CN(c2ccc(N3CCOC(C)(CCCOC(C)=O)C3)c(F)c2)C(=O)O1 (some centres undefined)

- MIC (Staphylococcus aureus [5]): > 32 µg/mL
SMILES: CC(=O)NC[C@H]1CN(c2ccc(N3CCOC(C)(CCN(C)C)C3)c(F)c2)C(=O)O1 (some centres undefined)

- MIC (Staphylococcus aureus [5]): > 32 µg/mL
SMILES: CC(=O)NC[C@H]1CN(c2ccc(N3CCOC4(CCNC4)C3)c(F)c2)C(=O)O1 (some centres undefined)

SMILES: CC(=O)NC[C@H]1CN(c2ccc(N3CCOC4(CCCN(C(C)=O)C4)C3)c(F)c2)C(=O)O1 (some centres undefined)
- inhibition at 6 µg/mL (Staphylococcus aureus [8]): 18%
- inhibition at 6 µg/mL (Staphylococcus aureus [9]): 18%

- MIC (Staphylococcus aureus [7]): 2 µg/mL (≈ 5.19 µM)
- IC50 [6]: 0.83 µg/mL (≈ 2.15 µM)
SMILES: C/N=c1\ccc(-c2ccc(N3C[C@H](CNC(C)=O)OC3=O)cc2F)ccc1O

- MIC (Staphylococcus aureus [7]): 1 µg/mL (≈ 2.99 µM)
- IC50 [6]: 0.95 µg/mL (≈ 2.84 µM)
SMILES: CC(=O)NC[C@H]1CN(c2ccc(C3=CCOCC3)c(F)c2)C(=O)O1

- MIC (Staphylococcus aureus [5]): 7 µg/mL (≈ 17.2 µM)
SMILES: CC(=O)NC[C@H]1CN(c2ccc(N3CCOC4(CCCOC4)C3)c(F)c2)C(=O)O1 (some centres undefined)

- MIC (Staphylococcus aureus [5]): > 32 µg/mL
SMILES: CC(=O)NC[C@H]1CN(c2ccc(N3CCOC4(CCCNC4)C3)c(F)c2)C(=O)O1 (some centres undefined)

- MIC (Staphylococcus aureus [5]): > 32 µg/mL
SMILES: CC(=O)NC[C@H]1CN(c2ccc(N3CCOC4(CCN(C)C4)C3)c(F)c2)C(=O)O1 (some centres undefined)
